Measured values from different studies.
Protocols differ between the studies behind these lines.
AKR1B1: Aldo-keto reductase family 1 member B1 (AKR1B1, Homo sapiens, UniProt P15121)
LATS2: Serine/threonine-protein kinase LATS2 (LATS2, Homo sapiens, UniProt Q9NRM7)

Clc1ccc(Nc2ccncc2)cc1Cl
IC50 (Endonuclease 8-like 1 (NEIL1, Homo sapiens, UniProt Q96FI4); enzyme activity, inhibitor): > 99 µM

COc1cc(/C=N/NC(=S)N/N=C/c2ccc(Br)cc2)ccc1Oc1ccnc2cc(Cl)ccc12
IC50 (AKR1B1; enzyme activity, inhibitor, absorbance): 8.82 µM

COc1c(Cl)cccc1Nc1c(-c2ccncc2OC[C@@H]2COCCO2)[nH]c2c1C(=O)NCC2
IC50 (Tyrosine-protein kinase Lck, phosphorylated (LCK, Homo sapiens, UniProt P06239); enzyme activity, inhibitor, TR-FRET): 1.13 µM

COc1cc(CN(CCN)C(=O)c2cccs2)ccc1OCc1ccccc1
IC50 (Transient receptor potential cation channel subfamily M member 8 (TRPM8, Homo sapiens, UniProt Q7Z2W7); ion current, inhibitor, patch clamp): 0.012 µM

COc1cc(/C=N/NC(=S)NN=Cc2cccs2)ccc1Oc1ccnc2cc(Cl)ccc12
IC50 (AKR1B1; enzyme activity, inhibitor, absorbance): 19.7 µM

Cc1cc(-c2cc(O)ccc2Cl)cc2nnc(Nc3ccc(OCCN4CCCC4)cc3)nc12
IC50 (Tyrosine-protein kinase Lck (LCK, Homo sapiens, UniProt P06239); cell-free assay): 0.000292 µM

Cc1cc2c(cc1C)N[C@H](c1ccccc1)[C@@H](O)C(=O)N2
IC50 (Tyrosine-protein kinase JAK2 (JAK2, Homo sapiens, UniProt O60674); enzyme activity, inhibitor, ELISA): 0.343 µM

OC1(c2ccc(-c3ccnc4[nH]cc(F)c34)cc2)CCCNC1 (stereo not drawn)
IC50 (LATS2; enzyme activity, inhibitor, radiometric): 0.01 µM

COc1cc(/C=N/NC(=S)N/N=C/c2ccc(F)cc2)ccc1Oc1ccnc2cc(Cl)ccc12
IC50 (AKR1B1; enzyme activity, inhibitor, absorbance): 19.5 µM

Cc1cc(-c2ccnc3[nH]cc(F)c23)cc(F)c1[C@@]1(O)[C@H](C)CN(C(=O)CN)C[C@@H]1C
IC50 (LATS2; target engagement in cells, BRET): 0.0051 µM

Cc1cn([C@H]2C[C@H](OP(=O)(O)OC[C@H]3O[C@@H](n4cc(C)c(=O)[nH]c4=O)C[C@@H]3O)[C@@H](COP(=O)(O)OP(=O)(O)O)O2)c(=O)[nH]c1=O
IC50 (dgt (Salmonella enterica, UniProt A0A5H6DAK1); enzyme activity, inhibitor): 19.7 µM

COc1cc(/C=N/NC(=S)N/N=C/c2ccc(Cl)cc2)ccc1Oc1ccnc2cc(Cl)ccc12
IC50 (AKR1B1; enzyme activity, inhibitor, absorbance): 14.9 µM

C[C@@H]1CNC[C@H](C)[C@@]1(O)c1ccc(-c2ccnc3[nH]cc(F)c23)cc1
IC50 (LATS2; enzyme activity, inhibitor, radiometric): 0.0087 µM

COc1cc(/C=N/NC(=S)NN=Cc2scnc2C)ccc1Oc1ccnc2cc(Cl)ccc12
IC50 (AKR1B1; enzyme activity, inhibitor, absorbance): 17.8 µM

OC1(c2ccc(-c3ccnc4[nH]cc(F)c34)cc2)CCCNCC1 (stereo not drawn)
IC50 (LATS2; enzyme activity, inhibitor, radiometric): 0.012 µM
